Experimental findings from ChEMBL document CHEMBL3525985, “Regiospecificity and stereospecificity of human UDP-glucuronosyltransferases in the glucuronidation of estriol, 16-epiestriol, 17-epiestriol, and 13-epiestradiol” (Drug Metab Dispos, 2013) are described below.

Holding throughout (type): ADME
Holding throughout (conditions): recombinant enzyme

Data set [1] deals with T1, UDP-glucuronosyltransferase 2B7 (Homo sapiens, UniProt P16662).
T1 sequence (P16662 whole entry): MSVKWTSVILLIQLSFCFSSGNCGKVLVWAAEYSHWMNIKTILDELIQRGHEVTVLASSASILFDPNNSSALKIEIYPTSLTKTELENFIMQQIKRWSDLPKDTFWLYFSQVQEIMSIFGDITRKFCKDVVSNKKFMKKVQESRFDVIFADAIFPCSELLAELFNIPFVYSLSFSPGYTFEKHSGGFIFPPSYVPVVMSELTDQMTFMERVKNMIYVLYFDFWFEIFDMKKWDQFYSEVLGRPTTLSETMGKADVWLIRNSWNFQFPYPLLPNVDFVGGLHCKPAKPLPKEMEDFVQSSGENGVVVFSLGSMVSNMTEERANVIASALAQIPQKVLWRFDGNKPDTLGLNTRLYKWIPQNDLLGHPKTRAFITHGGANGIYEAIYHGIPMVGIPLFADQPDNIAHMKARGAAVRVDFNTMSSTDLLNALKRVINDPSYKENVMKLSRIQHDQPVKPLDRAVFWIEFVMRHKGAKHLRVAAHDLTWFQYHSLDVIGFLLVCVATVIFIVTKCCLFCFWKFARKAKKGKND
Put plainly: Drug metabolism assessed as recombinant human C-terminal His-tagged UGT2B7-mediated 17-epiestriol-17-glucuronide formation at 200 uM after 15 to 60 mins by HPLC analysis in presence of UDPGA. In short, it runs like this:
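Membranes (5 or 50 µg) from insect cells expressing His-tagged UGT2B7, with 200 µM aglycone in 50 mM phosphate pH 7.4, 10 mM MgCl₂, 5 mM UDPGA and 10% DMSO (final), 15–60 min at 37°C. Stopped with perchloric acid on ice, supernatant run on HPLC. Done in triplicate with no-UDPGA controls; rates normalized to relative UGT expression.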

For data set [2], the target named is T2, UDP-glucuronosyltransferase 2B15 (Homo sapiens, UniProt P54855).
T2 sequence (P54855 whole entry): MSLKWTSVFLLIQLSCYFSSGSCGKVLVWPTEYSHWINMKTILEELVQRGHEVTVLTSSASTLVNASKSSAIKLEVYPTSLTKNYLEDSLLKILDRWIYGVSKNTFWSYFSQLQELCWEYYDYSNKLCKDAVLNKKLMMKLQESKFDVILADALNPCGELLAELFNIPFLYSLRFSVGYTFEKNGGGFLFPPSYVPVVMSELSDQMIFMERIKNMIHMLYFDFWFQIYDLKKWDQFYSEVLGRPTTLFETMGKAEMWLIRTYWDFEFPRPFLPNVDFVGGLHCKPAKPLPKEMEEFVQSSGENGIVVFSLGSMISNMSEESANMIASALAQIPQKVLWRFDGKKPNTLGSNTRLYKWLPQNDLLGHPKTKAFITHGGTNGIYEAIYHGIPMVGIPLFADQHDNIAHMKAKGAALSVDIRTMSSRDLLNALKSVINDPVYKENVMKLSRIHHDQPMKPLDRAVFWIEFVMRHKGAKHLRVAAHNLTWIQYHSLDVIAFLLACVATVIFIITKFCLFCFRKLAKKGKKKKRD
Put plainly: Drug metabolism assessed as recombinant human C-terminal […]-mediated 17-epiestriol-3-glucuronide formation at 200 uM after 15 to 60 mins by HPLC analysis in presence of UDPGA.

The target of data set [3] is T3, UDP-glucuronosyltransferase 1A8 (Homo sapiens, UniProt Q9HAW9).
T3 sequence (Q9HAW9 whole entry): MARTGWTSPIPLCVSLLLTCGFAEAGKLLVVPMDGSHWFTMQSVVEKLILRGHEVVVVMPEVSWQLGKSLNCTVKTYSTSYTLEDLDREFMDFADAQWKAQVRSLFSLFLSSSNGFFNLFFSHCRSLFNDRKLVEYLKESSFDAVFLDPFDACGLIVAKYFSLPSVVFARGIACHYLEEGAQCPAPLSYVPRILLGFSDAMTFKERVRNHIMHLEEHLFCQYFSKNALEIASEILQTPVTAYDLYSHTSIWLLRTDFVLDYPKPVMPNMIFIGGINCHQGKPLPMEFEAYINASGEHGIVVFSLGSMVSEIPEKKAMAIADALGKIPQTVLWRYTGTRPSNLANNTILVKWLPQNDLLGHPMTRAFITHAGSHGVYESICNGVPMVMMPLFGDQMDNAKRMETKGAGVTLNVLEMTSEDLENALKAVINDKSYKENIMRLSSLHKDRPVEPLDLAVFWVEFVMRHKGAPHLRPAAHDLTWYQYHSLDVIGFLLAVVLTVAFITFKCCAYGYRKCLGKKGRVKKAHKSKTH
Put plainly: Drug metabolism assessed as recombinant human C-terminal His-tagged UGT1A8-mediated estradiol-3-glucuronide formation at 200 uM after 15 to 60 mins by HPLC analysis in presence of UDPGA. In short, it runs like this: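 Screening at a single substrate concentration of 200 μM, in triplicate. The reaction used 5 or 50 µg of UGT-enriched insect cell membranes in 50 mM phosphate pH 7.4 with 10 mM MgCl₂ and 5 mM UDPGA, 10% final DMSO. Incubation was 15–60 min at 37°C. Perchloric acid stopped the reaction and supernatants were analysed by HPLC. Controls lacked UDPGA. Rates were normalized to relative UGT expression level.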

Turning to `C[C@]12CC[C@@H]3c4ccc(O)cc4CC[C@H]3[C@@H]1C[C@@H](O)[C@H]2O`, the Drug metabolism result in data set [1] and in data set [2] was “metabolite_detected” throughout.

With `C[C@]12CC[C@@H]3c4ccc(O)cc4CC[C@H]3[C@@H]1CC[C@@H]2O` [ESTRADIOL], the Drug metabolism result in data set [3] was “metabolite_detected”.
